Compound activity as filed in PubChem.
KCNQ1 act: human KCNQ1 channel potentiation or activation. 0.35% of 310,000 active. CHO-K1 KCNQ1, thallium flux FluxOR fluorescence; stronger effect = higher value. P51787. B-score at 10 µM. AID 2648;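 active means fluorescence ratio B-score, a plate-corrected score, at least three library SD, with initial intensity B-score within 5 SD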
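Material: CHO-K1 cells stably expressing KCNQ1. Medium: assay buffer for compound exposure, DMSO matched across wells. Reagent: K+/Tl+ depolarizing stimulus. Compound dosing: single-concentration screen. Times: 37 °C overnight plating, 90-min dark dye load, 20-min compound pretreatment. Technique: FluxOR Tl+ flux fluorescence.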
KCNQ1 inh: inhibitors of human KCNQ1 potassium channel; B-score at 10 µM; 1.3% of 310,000 active; P51787; CHO-K1 KCNQ1, FluxOR thallium flux fluorescence; stronger effect = higher value;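 active means compounds whose thallium flux B-score, printed positive for inhibition, exceeds three library SD while starting fluorescence stays within three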;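 further: channel opened by potassium depolarization with thallium stimulus after 20 min compound exposure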
KCNK3 block: human KCNK3 channel inhibition, primary screen; O14649; 0.84% of 340,000 active; CHO-KCNK3 thallium flux, FluxOR fluorescence; stronger effect = lower value; B-score at 10 µM;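 active means B-score under library mean minus 4 SD, starting fluorescence ratio at most library mean plus 5 SD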;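 further: more negative B-score means stronger inhibition of thallium flux through KCNK3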
Target sequence (O14649 whole entry, looked up): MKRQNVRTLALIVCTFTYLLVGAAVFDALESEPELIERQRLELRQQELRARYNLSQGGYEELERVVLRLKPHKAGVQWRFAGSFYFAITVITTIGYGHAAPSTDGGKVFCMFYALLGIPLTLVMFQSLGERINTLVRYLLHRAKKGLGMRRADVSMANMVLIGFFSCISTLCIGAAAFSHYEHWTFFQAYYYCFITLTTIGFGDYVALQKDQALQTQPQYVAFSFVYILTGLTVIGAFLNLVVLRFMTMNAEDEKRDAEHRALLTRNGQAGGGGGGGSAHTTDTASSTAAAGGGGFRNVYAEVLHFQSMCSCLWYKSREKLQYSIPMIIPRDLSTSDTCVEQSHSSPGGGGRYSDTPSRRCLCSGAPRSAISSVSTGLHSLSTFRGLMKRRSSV
KCNK9 inh: blocks the human KCNK9 two-pore domain potassium channel; B-score at 10 µM; Q9NPC2; HEK293 KCNK9, FluxOR thallium flux fluorescence; stronger effect = lower value; 1.2% of 310,000 active; AID 488922;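 active means ratio B-score over 3 SD below the library mean, with starting fluorescence within 5 SD of its mean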;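 further: negative B-score means less thallium flux so channel inhibition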
Target sequence (Q9NPC2 whole entry, looked up, the tested form may be a part): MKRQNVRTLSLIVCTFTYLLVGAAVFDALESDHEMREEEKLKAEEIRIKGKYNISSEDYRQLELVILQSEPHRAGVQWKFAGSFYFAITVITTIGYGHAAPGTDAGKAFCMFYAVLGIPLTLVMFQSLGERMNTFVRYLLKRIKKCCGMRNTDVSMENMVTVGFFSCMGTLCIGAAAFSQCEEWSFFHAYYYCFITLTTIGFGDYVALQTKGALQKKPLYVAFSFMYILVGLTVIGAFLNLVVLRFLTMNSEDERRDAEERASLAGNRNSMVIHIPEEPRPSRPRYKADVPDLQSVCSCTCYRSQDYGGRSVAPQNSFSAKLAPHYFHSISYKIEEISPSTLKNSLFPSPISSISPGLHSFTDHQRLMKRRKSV
Kir21 block: Kir2.1 (mouse) channel inhibition | P35561 | HEK293-Kir2.1, FluxOR thallium flux fluorescence; stronger effect = lower value | B-score at 10 µM | 0.85% of 310,000 active | AID 1672;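 active means fluorescence ratio B-score at or below minus 3 SD of library scores, with starting-brightness B-score within 2 SD, cut at about -4.2 in these data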;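 further: channel flux triggered by added potassium and thallium sulfate stimulus; B-score of peak minus minimum fluorescence over baseline after thallium stimulus; more negative B-score means stronger Kir2.1 block with less thallium influx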
hERG protect: hERG (human) protection from proarrhythmic block | AID 1511 | activation (rescue from dofetilide block), less the hit threshold, % at 10 µM | Q12809 | 0.51% of 310,000 active | CHO-hERG, FluxOR thallium flux, dofetilide IC70 present;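 active means activation above the mean of controls blocked by dofetilide plus 5 SD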;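 further: thallium influx through hERG after potassium depolarization seen as dye fluorescence rise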
KCNQ1 inh valid: reconfirmed blocker of the human KCNQ1 potassium channel | KCNQ1 cell line, FluxOR thallium flux fluorescence | inhibition, % at 10 µM | 93% of 1,600 active | shares compounds with KCNQ1 inh;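 active means primary screen active, with duplicate mean exceeding buffer control mean plus 3 SD of buffer wells, cut at about 28% in these data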;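 further: 0% = buffer control ratio and 100% = XE991 inhibitor control ratio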
CHO KCNQ1 ctr: KCNQ1 inhibitor counter-screen hit in parental CHO cells; shares compounds with KCNQ1 inh; parental CHO-K1, FluxOR thallium flux fluorescence ratio; stronger effect = lower value; zero means no signal rise above baseline; fluorescence ratio (Tl flux) at 10 µM; 21% of 1,600 active; AID 588366;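 active means mean of duplicate thallium-flux fluorescence ratios in parental host cells more than 5 SD below the buffer control mean, cut at about 0.38 in these data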;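 further: ratio is peak minus minimum fluorescence divided by baseline fluorescence; actives read low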
KCNQ1 APC inh: confirmation of human KCNQ1 potassium channel inhibitors by electrophysiology; KCNQ1-CHO cells, automated patch clamp current; shares compounds with KCNQ1 inh; calls only at 10 µM; 20% of 490 active;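 active means KCNQ1 current drop exceeding 3 SD of negative control wells, seen in both duplicate runs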;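 further: steady state current during a 2 s step from -80 to +40 mV; negative values mean current inhibition and positive values mean potentiation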
KCNQ2 inh: selectivity of KCNQ1 inhibitors: inhibition of rat KCNQ2 channel | AID 651746 | 71% of 1,600 active | KCNQ2 cells, FluxOR thallium flux fluorescence | shares compounds with KCNQ1 inh | inhibition, % at 10 µM;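 active means mean percent inhibition of the KCNQ2 thallium signal more than 5 SD above the buffer-only control wells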;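 further: KCNQ2 expressed in CHO cells; 0% = buffer control wells and 100% = XE-991 inhibitor control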
KCNQ1 KCNE1 spec: KCNQ1 inhibitor that also blocks human KCNQ1/KCNE1 channel; shares compounds with KCNQ1 inh; inhibition, % at 10 µM; KCNQ1/KCNE1 cells, FluxOR thallium flux fluorescence; 77% of 1,600 active;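 active means mean percent inhibition of duplicate wells above the buffer-only control mean plus 3 SD of those controls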;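 further: 0% = buffer only wells and 100% = XE-991 inhibitor control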
KCNK9 inh conf: confirmation of human KCNK9 potassium channel inhibitors. HEK293 KCNK9 cells, FluxOR thallium flux fluorescence. AID 492992. inhibition, % at 10 µM. 43% of 4,900 active. shares compounds with KCNK9 inh;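 active means thallium signal inhibited by more than 5 SD of the compound-free buffer control wells, on both duplicate plates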;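 further: 0% = assay buffer control wells without compound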
Kir21 sel: tests whether KCNK9 modulators also affect mouse Kir2.1. shares compounds with KCNK9 inh. Kir2.1 cells, FluxOR thallium flux fluorescence. inhibition, % at 10 µM. 4% of 4,900 active;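 active means thallium signal drop more than 5 SD beyond the mean of the no-compound control wells, seen in both duplicate plates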;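 further: signal is fluorescence rise after thallium addition divided by baseline fluorescence; plate controls were assay buffer only for no effect and full block by chlorpromazine control for full effect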
KCNK9 uninduced: second counter-screen for KCNK9 modulators: effect in non-induced cells | 40% of 4,900 active | shares compounds with KCNK9 inh | inhibition, % at 10 µM | non-induced KCNK9-HEK293, FluxOR thallium flux;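 active means thallium signal drop beyond 5 SD of the untreated control mean, on both duplicate plates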;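 further: plate controls were buffer only IC0 wells for no effect and SID17386958 at its maximal inhibitory level for full effect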
KCNK3 inh conf: confirmation of human KCNK3 two-pore domain potassium channel inhibitors | CHO-KCNK3 thallium flux, FluxOR fluorescence; 0% buffer, 100% carvedilol maximal block | 99% of 2,400 active | ratio percent of control, % at 10 µM | shares compounds with KCNK3 block;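 active means ratio percent of control, averaged over triplicates, above buffer control mean plus 5 SD, cut at about 64% in these data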;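 further: ratio is the fluorescence rise from min to max over baseline after thallium stimulus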
KCNK3 noninduced: counter-screen for KCNK3 inhibitors: effect in non-induced cells. shares compounds with KCNK3 block. AID 651747. non-induced KCNK3 parental cells, FluxOR thallium flux; stronger effect = lower value. 40% of 2,400 active. thallium flux ratio (lower = more inhibition) at 10 µM;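 active means thallium flux ratio, averaged over three wells, more than 5 SD below the buffer control mean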;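 further: host cells are CHO cells without KCNK3 induction; ratio is peak minus trough fluorescence over baseline then normalized to buffer controls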
An asterisk follows results filed as active; i = inactive; · = not tested or not shown; + = active, no number. Compounds with a hit are over-represented: about 3.7% of the library has one in this group of screens.

SMILES | KCNQ1 act | KCNQ1 inh | KCNK3 block | KCNK9 inh | Kir21 block | hERG protect | KCNQ1 inh valid | CHO KCNQ1 ctr | KCNQ2 inh | KCNQ1 KCNE1 spec | KCNK3 inh conf | KCNK3 noninduced | others
CCCCn1c(N)c(N(CCC(C)C)C(=O)c2ccc(N3CCCC3=O)cc2)c(=O)[nH]c1=O | i | i | i | i | 0.98 | -9 | · | · | · | · | · | ·
CC(C)Nc1nc(NC(C)C)nc(N(C#N)CCOc2ccc(Cl)cc2Cl)n1 | i | 14* | -12* | -7.9* | 0 | -4 | 134* | 0.31* | 128%* | + | 135* | 0.13*
Cc1ccc(NC(=S)Nc2cccnc2)c(S(=O)(=O)N2CCCCC2)c1 | i | 13* | -12* | i | -0.57 | -23 | 97* | 0.51 | i | 68%* | 110* | i | KCNQ1 APC inh=i
COc1cccc(-c2cc3nc4c(c(NCC(C)(C)CN(C)C)n3n2)CCCC4)c1 | i | 9* | -10* | i | 0.8 | -10 | 86* | 0.45 | 95%* | 116%* | 120* | i
Cc1ccc(C(C)C)cc1OCC(=O)NC1CCCCCCC1 | i | 9* | -10* | i | -3.4 | -8 | 116* | 0.42 | i | 113%* | 114* | i | KCNQ1 APC inh=i
COC(=O)c1cn(CCOc2ccccc2OC)c2ccccc12 | i | i | i | i | -3.1 | -11 | · | · | · | · | · | ·
CCOC(=O)C1CSC2(CCC(c3ccccc3)CC2)N1 (stereo not drawn) | i | i | i | i | -2.4 | -11 | · | · | · | · | · | · | KCNK9 inh conf=i;Kir21 sel=i;KCNK9 uninduced=i
COc1cccc(NC(=O)Nc2ccc3c(c2)N(C)C(=O)CS3)c1 | i | 6* | -11* | i | -0.19 | -28 | 114* | 0.36* | 114%* | + | 119* | i
C=CCOc1ccc(/C=C2\SC(=S)N(C(C(=O)O)c3ccccc3)C2=O)cc1 (stereo not drawn) | i | i | i | i | -0.02 | -22 | · | · | · | · | · | · | KCNK9 inh conf=i;Kir21 sel=i;KCNK9 uninduced=i
COc1cc(C)ccc1OCCOCCOc1c(C)cc(C)cc1Br | i | i | i | i | 0.01 | -11 | · | · | · | · | · | · | KCNK9 inh conf=i;Kir21 sel=i;KCNK9 uninduced=i
CCOC(=O)c1[nH]c(CN2CCN(c3ccc(OC)cc3)CC2)c(C(=O)OCC)c1C | i | i | i | i | -0.18 | -8 | · | · | · | · | · | · | KCNK9 inh conf=i;Kir21 sel=i;KCNK9 uninduced=i
Cc1ccc(SCCNC(=S)Nc2ccc(C)c(C)c2)cc1 | i | 8* | i | i | -0.5 | -17 | 100* | 0.45 | i | 98%* | · | · | KCNQ1 APC inh=i;KCNK9 inh conf=i;Kir21 sel=i;KCNK9 uninduced=i
COc1ccc(NC(=O)C(=O)c2cn(CC(=O)N3CCOCC3)c3ccccc23)cc1OC | i | i | i | i | -2.1 | -19 | · | · | · | · | · | ·
COc1cc2ccc(=O)oc2c(CC=C(C)C)c1OC | i | i | i | i | 0.57 | -10 | · | · | · | · | · | ·
CC(C)=CCc1c(O)cc2oc3c(CC=C(C)C)c(O)c(O)c(CC=C(C)C)c3c(=O)c2c1O | i | 16* | -9.2* | -13* | 0.12 | -34 | 150* | 0.35* | 124%* | + | 146* | 0.11* | KCNK9 inh conf=62%*;Kir21 sel=i;KCNK9 uninduced=34%*
O=C(CSc1nc2ccccc2nc1N1CCCCC1)Nc1ccc(F)cc1 | i | 13* | -9.8* | -6.9* | 0.13 | -9 | 108* | 0.41 | 97%* | 158%* | 137* | 0.12* | KCNQ1 APC inh=i
CCOc1ccc2[nH]c3c(=O)n(CCC4=CCCCC4)cnc3c2c1 | i | i | i | i | 0.88 | -10 | · | · | · | · | · | · | KCNK9 inh conf=i;Kir21 sel=i;KCNK9 uninduced=i
Clc1cccc(-c2cc3nc4c(c(N5CCN(c6cnccn6)CC5)n3n2)CCCC4)c1 | i | 8* | -8.8* | -13* | 1.9 | -18 | 100* | 0.39 | 119%* | 162%* | · | · | KCNQ1 APC inh=i;KCNK9 inh conf=46%*;Kir21 sel=i;KCNK9 uninduced=36%*
Cc1ccccc1Nc1nc(NCc2ccco2)c2ccccc2n1 | i | 14* | -14* | -12* | -13* | -25 | 162* | 0.37* | 115%* | + | · | · | KCNK9 inh conf=54%*;Kir21 sel=85%*;KCNK9 uninduced=40%*
O=C(CSCc1cnn(-c2ccccc2)c1-n1cccc1)NCc1cccs1 | i | 7* | i | i | -6.3* | -7 | 64* | 0.5 | i | 102%* | · | · | KCNK9 inh conf=i;Kir21 sel=i;KCNK9 uninduced=i
CC1=Nc2ccccc2/C1=C/c1sc(=S)n(-c2cccc(C(=O)O)c2)c1O | i | 15* | -11* | i | -6.3 | 4 | 106* | 0.34* | i | i | 145* | 0.11*
CCOC(=O)c1c(C)n(-c2ccc(C)cc2)c2ccc(O)c(CN(C)C)c12 | i | 6* | -9.8* | i | -3.4 | -24 | 38* | 0.48 | i | i | 117* | 0.15*
NC1=NC(=Nc2ccccc2)c2ccccc21 | i | i | i | i | -1.2 | -6 | · | · | · | · | · | ·
O=C(COC(=O)C1CCN(c2ccc(C(F)(F)F)cn2)CC1)c1cccc(Br)c1 | i | i | i | i | -0.16 | -16 | · | · | · | · | · | ·
